Data reported in ChEMBL document CHEMBL3621143, “Discovery of BMS-641988, a Novel Androgen Receptor Antagonist for the Treatment of Prostate Cancer” (ACS Med Chem Lett, 2015).
Calls of active or inactive are those of the source. The calls are words filed in the database; no cut-off is given here.

How the values were obtained:
[1] = test system: CWR22; experiment: Antitumor activity against bicalutamide-resistant human CWR22 cells in Balb/c athymic (nu/nu) mouse CWR22-BMSLD1 prostate cancer xenograft model assessed as tumor growth inhibition at 90 mg/kg, po qd administered for 45 days measured for 10 days during compound dosing; type: functional, organism-based
How it was run: (§1)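 CWR22-BMSLD1 human prostate cancer xenograft. Oral once-daily dosing at 90 mg/kg for 45 days, or at 150 mg/kg for 35 days, with a vehicle group. Median tumor volume (mm3) tracked against days post implant.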

[2] = test system: Rattus norvegicus; experiment: In vivo antagonist activity at androgen receptor in immature Sprague-Dawley rat prostate weight model assessed as testosterone propionate-induced weight of seminal vesicles over full body weight at 1 mg/kg, po qd administered for 4 days; type: functional; set-up: scale not given: the % may be the effect or the level left
How it was run: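 Immature rat prostate weight PK/PD model. Oral dosing once daily at 1 or 10 mg/kg for 4 days. Seminal vesicle weight expressed as % of full body weight, n=3, scaled so testosterone-treated control = 100% and sham = 10%.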

[3] = Plasma concentration in immature Sprague-Dawley rat prostate weight model at 1 mg/kg, po qd administered for 4 days measured 2 hrs post last dose on day 4; type: ADME, organism-based
How it was run: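 Immature rat prostate weight model, oral dosing once daily at 1 or 10 mg/kg for 4 days. Plasma drug concentration (µM) measured 2 hours post-dose on day 4, n=3.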

[4] = test system: Hepatocyte; experiment: Drug metabolism in mouse hepatocytes assessed per 10^6 cells; type: ADME, cell-based
How it was run: (§2)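 Metabolic rate in mouse, rat, dog, monkey and human hepatocyte incubations, expressed as pmol/min/10^6 cells.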

[5] = target: T1, Cytochrome P450 2C8 (Homo sapiens, UniProt P10632); experiment: Inhibition of human CYP2C8; type: ADME
T1 sequence (P10632 whole entry): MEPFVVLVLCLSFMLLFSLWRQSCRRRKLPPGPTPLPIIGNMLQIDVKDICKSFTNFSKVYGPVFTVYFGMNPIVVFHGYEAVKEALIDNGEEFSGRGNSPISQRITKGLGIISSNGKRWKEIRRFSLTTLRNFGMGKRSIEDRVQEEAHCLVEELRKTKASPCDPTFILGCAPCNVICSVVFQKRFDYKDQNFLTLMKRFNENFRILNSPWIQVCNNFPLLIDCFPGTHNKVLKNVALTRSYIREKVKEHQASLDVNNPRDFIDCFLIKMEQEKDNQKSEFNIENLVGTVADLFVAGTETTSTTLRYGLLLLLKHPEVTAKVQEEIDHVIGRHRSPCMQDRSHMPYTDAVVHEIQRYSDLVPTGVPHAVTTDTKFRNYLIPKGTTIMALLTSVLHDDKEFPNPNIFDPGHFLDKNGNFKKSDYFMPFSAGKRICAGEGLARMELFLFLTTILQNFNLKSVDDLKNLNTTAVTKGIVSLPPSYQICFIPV

[6] = target: Cytochrome P450 2D6 (Homo sapiens, UniProt P10635); experiment: Inhibition of human CYP2D6; type: ADME
[7] = target: Cytochrome P450 3A4 (Homo sapiens, UniProt P08684); experiment: Inhibition of human CYP3A4; type: ADME
[8] = target: T2, Nuclear receptor subfamily 1 group I member 2 (Homo sapiens, UniProt O75469); experiment: Transactivation of human PXR; type: ADME
T2 sequence (O75469 whole entry): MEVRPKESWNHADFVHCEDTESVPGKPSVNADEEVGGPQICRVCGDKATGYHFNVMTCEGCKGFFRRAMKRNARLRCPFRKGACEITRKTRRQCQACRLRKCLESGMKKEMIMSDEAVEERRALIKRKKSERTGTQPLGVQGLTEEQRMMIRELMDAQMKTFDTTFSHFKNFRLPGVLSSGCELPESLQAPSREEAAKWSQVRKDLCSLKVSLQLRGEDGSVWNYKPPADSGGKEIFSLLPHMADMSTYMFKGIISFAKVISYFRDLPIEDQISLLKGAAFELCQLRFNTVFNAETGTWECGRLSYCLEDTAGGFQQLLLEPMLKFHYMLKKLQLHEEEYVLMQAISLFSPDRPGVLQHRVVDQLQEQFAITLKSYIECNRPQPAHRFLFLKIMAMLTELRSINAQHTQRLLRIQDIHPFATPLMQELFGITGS

[9] = Fraction unbound in human plasma by equilibrium dialysis method; type: ADME, cell-free
How it was run: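 Plasma protein binding measured by equilibrium dialysis in mouse, rat, dog and human plasma, reported as % free.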

[10] = Drug metabolism in monkey hepatocytes assessed per 10^6 cells; type: ADME, cell-based, Macaca mulatta, Hepatocyte; settings: rhesus monkey; how it was run: as §2
[11] = test system: Hepatocyte; experiment: Drug metabolism in human hepatocytes assessed per 10^6 cells; type: ADME, cell-based; how it was run: as §2
[12] = Half life in mouse at 5 mg/kg, iv and 10 mg/kg, po; type: ADME, organism-based; settings: in vivo
How it was run: (§3)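 Single IV and oral doses in mouse and rat (IV 5, PO 10 mg/kg) and dog (IV 1, PO 2 mg/kg). Half-life, clearance, AUC0-∞ (µM*h) and %F derived from the plasma profiles.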

[13] = AUC (0 to infinity) in mouse at 5 mg/kg, iv; type: ADME, organism-based; set-up: dose 5 mg/kg, time infinity, route intravenous; settings: in vivo; how it was run: as §3
[14] = AUC (0 to infinity) in mouse at 10 mg/kg, po; type: ADME, organism-based; set-up: dose 10 mg/kg, route oral, time infinity; settings: in vivo; how it was run: as §3
[15] = Oral bioavailability in mouse at 10 mg/kg; type: ADME, organism-based; settings: in vivo; how it was run: as §3
[16] = Clearance in rat at 5 mg/kg, iv and 10 mg/kg, po; type: ADME, organism-based; settings: in vivo; how it was run: as §3
[17] = AUC (0 to infinity) in rat at 5 mg/kg, iv; type: ADME, organism-based; set-up: dose 5 mg/kg, route intravenous, time infinity; settings: in vivo; how it was run: as §3
[18] = AUC (0 to infinity) in rat at 10 mg/kg, po; type: ADME, organism-based; set-up: dose 10 mg/kg, route oral, time infinity; settings: in vivo; how it was run: as §3
[19] = Half life in dog at 1 mg/kg, iv and 2 mg/kg, po; type: ADME, organism-based, Canis lupus familiaris; settings: in vivo; how it was run: as §3
[20] = Clearance in dog at 1 mg/kg, iv and 2 mg/kg, po; type: ADME, organism-based, Canis lupus familiaris; settings: in vivo; how it was run: as §3
[21] = AUC (0 to infinity) in dog at 1 mg/kg, iv; type: ADME, organism-based, Canis lupus familiaris; set-up: dose 1 mg/kg, route intravenous, time infinity; settings: in vivo; how it was run: as §3
[22] = Oral bioavailability in dog at 2 mg/kg; type: ADME, organism-based, Canis lupus familiaris; settings: in vivo; how it was run: as §3
[23] = test system: CWR22; experiment: Antitumor activity against human CWR22 cells in Balb/c athymic (nu/nu) mouse CWR22-BMSLD1 prostate cancer xenograft model assessed as tumor growth inhibition at 90 mg/kg, po qd administered for 45 days measured every day during compound dosing; type: functional, organism-based; how it was run: as §1
[24] = test system: CWR22; experiment: Antitumor activity against bicalutamide-resistant human CWR22 cells in Balb/c athymic (nu/nu) mouse CWR22-BMSLD1 prostate cancer xenograft model assessed as tumor growth inhibition at 90 mg/kg, po qd administered for 45 days measured from day 10 to 45 during compound dosing; type: functional, organism-based; how it was run: as §1

Sequence of Cytochrome P450 3A4 (P08684 whole entry): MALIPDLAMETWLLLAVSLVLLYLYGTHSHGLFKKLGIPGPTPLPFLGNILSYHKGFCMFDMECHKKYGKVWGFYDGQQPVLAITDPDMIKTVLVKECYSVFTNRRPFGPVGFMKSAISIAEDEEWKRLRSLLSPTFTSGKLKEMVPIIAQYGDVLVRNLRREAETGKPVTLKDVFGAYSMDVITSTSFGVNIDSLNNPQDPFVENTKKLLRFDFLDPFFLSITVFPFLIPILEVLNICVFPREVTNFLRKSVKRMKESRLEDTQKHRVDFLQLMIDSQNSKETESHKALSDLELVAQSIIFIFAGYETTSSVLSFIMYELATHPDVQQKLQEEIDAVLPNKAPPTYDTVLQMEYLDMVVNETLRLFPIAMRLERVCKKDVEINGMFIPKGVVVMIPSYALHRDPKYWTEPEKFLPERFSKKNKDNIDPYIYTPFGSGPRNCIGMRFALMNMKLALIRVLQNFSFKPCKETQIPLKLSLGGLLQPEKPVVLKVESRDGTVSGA
Sequence of Cytochrome P450 2D6 (P10635 whole entry): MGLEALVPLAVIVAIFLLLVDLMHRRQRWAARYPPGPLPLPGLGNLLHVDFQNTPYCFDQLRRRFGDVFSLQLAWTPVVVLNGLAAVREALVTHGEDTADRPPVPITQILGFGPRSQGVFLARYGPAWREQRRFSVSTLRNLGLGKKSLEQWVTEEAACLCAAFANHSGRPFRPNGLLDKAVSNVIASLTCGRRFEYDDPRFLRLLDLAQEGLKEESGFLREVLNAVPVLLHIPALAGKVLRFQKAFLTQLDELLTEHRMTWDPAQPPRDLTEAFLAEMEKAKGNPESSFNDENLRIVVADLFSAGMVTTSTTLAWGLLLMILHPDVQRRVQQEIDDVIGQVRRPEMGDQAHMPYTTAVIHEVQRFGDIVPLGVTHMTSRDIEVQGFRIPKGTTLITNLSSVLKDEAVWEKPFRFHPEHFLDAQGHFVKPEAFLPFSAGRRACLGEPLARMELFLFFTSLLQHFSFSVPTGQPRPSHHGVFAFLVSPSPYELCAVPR

## CCS(=O)(=O)N[C@@H]1C[C@]2(C)O[C@]1(C)[C@@H]1C(=O)N(c3ccc(C#N)c(C(F)(F)F)c3)C(=O)[C@@H]12
[1]
  TGI: inactive
[2]
  Activity: 58%
[3]
  concentration at 2 h: 790 nM
[4]
  Drug metabolism: 0 pmol/min
[5]
  IC50: > 40 µM
[6]
  IC50: > 40 µM
[7]
  IC50: > 40 µM
[8]
  EC50: > 50 µM
[9]
  fraction unbound: 0.104
[10]
  Drug metabolism: 1 pmol/min
[11]
  Drug metabolism: 2 pmol/min
[12]
  half-life: 2.4 h
[13]
  AUC(0-inf): 39.1 µM·h
[14]
  AUC(0-inf): 74.1 µM·h
[15]
  bioavailability: 94.7%
[16]
  clearance: 6.5 mL/min/kg
[17]
  AUC(0-inf): 31.7 µM·h
[18]
  AUC(0-inf): 40.5 µM·h
[19]
  half-life: 21.8 h
[20]
  clearance: 0.35 mL/min/kg
[21]
  AUC(0-inf): 102 µM·h
[22]
  bioavailability: 79%
[23]
  TGI: Active
[24]
  TGI: Active
